Results published in PMC11897353 (Scientific Reports, 2025).
“Also recorded” adds a separate entry of the source.

Experiments:
[1] = target: receptor 5-HT6; settings: reported for the endogenous ligand; cited from earlier work
[2] = tested on: SH-SY5Y cells; assay: Autophagy induction by LC3 immunofluorescence; type: cell-based, human; settings: for number of autophagosomes per cell / percentage of cells with autophagosomes (LC3-positive punctate pattern): SH-SY5Y, 25 µM, 24 h, vs control; for capacity to induce autophagy: neuroblastoma SH-SY5Y cell line
Outline: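 SH-SY5Y cells were grown on coverslips at 20–40% confluence for 24 h, then given test compound at 25 µM for 24 h. Fixation used 4% paraformaldehyde plus DAPI for 20 min. Cells were permeabilized with 0.1% Triton, blocked in 3% BSA, and stained with anti-LC3A/B (1:400, overnight 4 °C) then Alexa 488 secondary. Images at 20x. Cells with LC3 puncta were counted against DAPI nuclei, and puncta per cell by 3D object counting.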

[3] = tested on: 5-HT6R; assay: 5-HT6R protein levels by Western blot; type: cell-based, human; settings: SH-SY5Y, 24 h, densitometry vs control; Rapamycin 100 nM
Outline: (§1)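 Test compound was diluted in medium from a 5 mM DMSO stock and applied to SH-SY5Y cells for 24 h, after 24 h growth and a PBS wash. Controls were untreated medium and rapamycin. Cells were lysed in RIPA with protease/phosphatase inhibitors and protein measured by BCA. Equal protein was run on 6%/12% SDS-PAGE, then PVDF, 3% BSA block, primary overnight 4 °C, ECL. Densitometry; n≥3, mean ± SEM, one-way ANOVA with Tukey.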

[4] = tested on: SH-SY5Y cells; assay: MTT cell viability assay; type: cell-based, human; settings: SH-SY5Y, 5 µM, 10 µM and 25 µM, 24 h, MTT
Outline: (§2)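 SH-SY5Y cells were seeded at 5 × 10³ per well, grown 24 h, then given test compound at 5, 10 or 25 µM for 24 h, in triplicate. A solvent control was included, and 10% SDS added 1 h before the end served as the death control. MTT at 0.5 mg/mL ran 4 h at 37 °C, followed by overnight solubilization in 10% SDS/0.1 M HCl and A570. Results are % MTT reduction versus the negative control (100%); 3 experiments, one-way ANOVA.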

[5] = MTT cell viability assay; type: cell-based, human; settings: human, SH-SY5Y neuroblastoma cells
Outline: as §2

[6] = Preliminary zebrafish larvae viability assay; settings: in vivo, other: larvae exposed to the compound at 2–50 µM
[7] = tested on: LC3 and p62; assay: Common autophagy pathway protein levels; type: cell-based, human; settings: SH-SY5Y, 24 h, vs control; Rapamycin 100 nM
Outline: as §1

[8] = tested on: mTOR pathway; assay: mTOR pathway protein phosphorylation by Western blot; type: cell-based, human; settings: SH-SY5Y, 24 h, vs control; Rapamycin 100 nM
Outline: as §1

[9] = target: human 5-HT6 receptors (Homo sapiens, UniProt P50406); assay: biochemical; type: binding
Sequence of human 5-HT6 receptors (P50406 whole entry): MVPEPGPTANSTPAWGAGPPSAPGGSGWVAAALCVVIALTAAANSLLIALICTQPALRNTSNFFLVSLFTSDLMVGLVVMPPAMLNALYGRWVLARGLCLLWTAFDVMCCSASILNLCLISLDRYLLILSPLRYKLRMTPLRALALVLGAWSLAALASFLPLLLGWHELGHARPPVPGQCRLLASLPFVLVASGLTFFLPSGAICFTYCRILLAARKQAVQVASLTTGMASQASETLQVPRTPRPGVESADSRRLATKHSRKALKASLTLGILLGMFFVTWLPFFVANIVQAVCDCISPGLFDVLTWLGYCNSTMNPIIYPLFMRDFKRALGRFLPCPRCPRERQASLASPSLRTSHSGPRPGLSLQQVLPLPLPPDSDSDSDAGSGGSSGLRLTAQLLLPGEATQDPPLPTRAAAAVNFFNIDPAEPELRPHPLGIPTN

SMILES	Ki [1] [nM]	number of autophagosomes per cell [2]	percentage of cells with autophagosomes (LC3-positive punctate pattern) [2]	capacity to induce autophagy [2]	expression levels of 5-HT6R [3]	cytotoxicity / cellular viability (in words) [4]	viability at 24 h, 25 µM [5] [%]	viability at 48 h [6] [%]	LC3-II/LC3-I ratio [7]	p62 levels [7]	total LC3-II levels [7]	phosphorylated levels of BECN1 (Ser30) [8]	phosphorylated levels of ULK1 (Ser757) [8]	phosphorylated levels of mTOR (Ser2448) [8]	IC50 [9] [nM]	Ki [9] [nM]
COc1ccccc1N1CCN(CC(O)c2cn(S(=O)(=O)c3cccc4ccccc34)c3ccccc23)CC1 (stereo not shown) [PUC-10, 2-(4-(2-methoxyphenyl)piperazin-1-yl)-1-(1-(naphthalen-1-ylsulfonyl)-1 H-indol-3-yl)ethan-1-ol]	–	significant increase	significantly higher percentage	high capacity to induce autophagy	increases significantly; also recorded: significantly increased	do not induce cytotoxicity; also recorded: do not cause toxicity	> 90	~85	significant increase	significantly decreased	significantly increased	significantly increased	significantly decreases	significantly decreases	–	–
COc1ccccc1N1CCN(CC(O)c2nn(S(=O)(=O)c3cccc4ccccc34)c3ccccc23)CC1 (stereo not shown) [PUC-55, 2-(4-(2-methoxyphenyl)piperazin-1-yl)-1-(1-(naphthalen-1-ylsulfonyl)-1H-indazol-3-yl)ethan-1-ol]	–	significant increase	significantly higher percentage	potent autophagy-inducing activity	increases significantly; also recorded: significantly increased	high cellular viability; also recorded: do not induce cytotoxicity; also recorded: do not cause toxicity	–	–	significant increase	significantly decreased	significantly increased	significantly increased	significantly decreases	significantly decreases	39	37.5
CO[C@H]1C[C@@H]2CC[C@@H](C)[C@@](O)(O2)C(=O)C(=O)N2CCCC[C@H]2C(=O)O[C@H]([C@H](C)C[C@@H]2CC[C@@H](O)[C@H](OC)C2)CC(=O)[C@H](C)/C=C(\C)[C@@H](O)[C@@H](OC)C(=O)[C@H](C)C[C@H](C)/C=C/C=C/C=C/1C [Rapamycin, reference compound]	–	–	–	–	did not modify the expression levels; also recorded: did not produce significant changes	–	–	–	significant increase	significantly decreased	significantly increased	significantly increased	significantly decreases	significantly decreases	–	–
